A short description of the data set: Toxicity liver stage against HepG2, at 10uM. The format is cell-based. Also noted: test concentration 10 uM, cell line HepG2-A16-CD81EGFP. The settings on record: human, HepG2-A16-CD81EGFP cells; read-out: INHIBITION
Put shortly:
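Uninfected HepG2-A16-CD81EGFP cells, 3 × 10^3 per well, 1536-well, plated on prespotted compound at 10 μM final, parasite-free screening media added to match infected plates; puromycin 10 μM positive, DMSO 0.5% negative; run in parallel with 48 h PbLuc assay at 37 °C, 5% CO2; viability by CellTiter-Glo luminescence, normalized to controls.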
Regarding `O=C(NC[C@H]1CCCC[C@H]1O)c1cccc2[nH]c(-c3ccco3)nc12`, the cytotoxicity at 10 µM was -2.51%. With `COc1ccc(CN2CC(O)CN(C(=O)c3ccccc3)CC2=O)cc1` (stereo unspecified) the figure was 0.331%. Turning to `O=S1(=O)NCC2(CCN(c3ncc(F)cn3)CC2)COc2ccccc21`, the cytotoxicity at 10 µM is 4.74%.

For the compound `CN(C)C(=O)c1cc2c(nc1NCC1CC1)CCNCC2`, the cytotoxicity at 10 µM is 8.39%. In the case of `O=C(c1ccoc1)N1CCOCC2(CCN(Cc3cccs3)C2)C1` (stereo unspecified), the cytotoxicity at 10 µM is -2.98%. For the compound `CCOCC1CN(C(=O)c2ccoc2C)Cc2cnn(C)c21` (stereo unspecified), the cytotoxicity at 10 µM was -2.48%. `CC(C)Oc1ncnc2c1CCN(c1cc(C(F)(F)F)ncn1)CC2`: the cytotoxicity at 10 µM stood at 19%. For `CCOc1ncnc2c1CCN(c1cc(C(F)(F)F)ncn1)CC2`, the cytotoxicity at 10 µM was 12.8%. Turning to `CC1CCCN(c2ncc(C(=O)NCc3ccc(F)c(Cl)c3)c(N)n2)C1` (stereo unspecified), the cytotoxicity at 10 µM is -2.83%. Consider `Cc1nsc(C(=O)N2CCc3ccccc3C2)n1`, for which the cytotoxicity at 10 µM amounted to 5.86%. On to `CSc1[nH]nc(NC(=O)c2ccccc2)c1C#N`, for which the cytotoxicity at 10 µM is -9.59%. As to `Cc1nc(NCc2nccn2C)cc(C2COCCN2)n1` (stereo unspecified), the cytotoxicity at 10 µM was found to be 5.32%. For the compound `COCCC(=O)N1CCCC1c1nc(C)c2c(n1)N(C)C(=O)CC2` (stereo unspecified), the cytotoxicity at 10 µM was -1.04%. For `CN1C[C@@H](C(=O)N2CCOCC2)[C@@]2(CCc3ccccc3C(=O)N2)C1`, the cytotoxicity at 10 µM was 9.87%.

Take `Cc1nn(C)cc1S(=O)(=O)N(C)[C@@H]1CCC[C@@H](n2ccnc2)[C@@H]1O`: the cytotoxicity at 10 µM is -2.78%. Take `Cc1cc(-c2ccc(=O)n(C3CCN(C(=O)C4CC4)CC3)n2)c(C)o1`: the cytotoxicity at 10 µM came out at 4.79%. Regarding `N[C@@H]1CCC[C@@H](Oc2ccc(F)cc2Oc2cccc(F)c2)[C@@H]1O`, the cytotoxicity at 10 µM was -22.2%. `O=C(NCC1CC1)Nc1cnc2ccc(F)cc2c1O`: the cytotoxicity at 10 µM is -8.58%. Turning to `CCn1ncc(CN2CCc3c(nc(-c4cccnc4)[nH]c3=O)C2)c1C`, the cytotoxicity at 10 µM stood at 1.34%.

Regarding `Cc1ccc(NCC2(O)CCNCC2)cc1C`, the cytotoxicity at 10 µM was 2.27%.

Regarding `CC(C)C(NC(=O)c1ccc(N2CCOCC2)nc1)c1cccs1` (stereo unspecified), the cytotoxicity at 10 µM is -44%.

On to `CCCNC(=O)C[S+]([O-])Cc1csc(C2CCCCC2)n1` (stereo unspecified), for which the cytotoxicity at 10 µM is -48.2%. In the case of `COc1ccc(N(C)C(=O)C2CN(C)CCO2)cc1Cl` (stereo unspecified), the cytotoxicity at 10 µM is -46.4%. Take `CCC(O)CN1CCN(C(=O)c2cccc3c2OCC(=O)N3)CC1` (stereo unspecified): the cytotoxicity at 10 µM is -7.55%. As to `COc1ccc(C(=O)NS(=O)(=O)c2ccc(CNC(C)=O)s2)cc1`, the cytotoxicity at 10 µM came to 1.81%. With `CCCc1noc(C[S+]([O-])CC(=O)NCc2ccccc2)n1` (stereo unspecified) the figure was -4.3%. With `CC(C(=O)NCC(C)(C)c1ccc(Br)cc1)n1cncn1` (stereo unspecified) the figure was 1.73%; with `COC(=O)CC(NC(=O)CCCn1cccn1)c1ccc(Cl)cc1` (stereo unspecified), 4.7%; with `CNS(=O)(=O)CC(=O)N(C1CCCC1)C1CC1`, -2.78%.

On to `CCC(=O)NCC(CC)Oc1cccc(F)c1` (stereo unspecified), for which the cytotoxicity at 10 µM is -44%. In the case of `Clc1cccc(C(CNCc2cccnc2)N2CCOCC2)c1` (stereo unspecified), the cytotoxicity at 10 µM was -4.45%.

Regarding `Cc1ccc(C(C)(O)CNC(=O)NCCc2ccc3c(c2)CCO3)o1` (stereo unspecified), the cytotoxicity at 10 µM was -4.53%. With `N#Cc1cccnc1N[C@@H]1c2ccccc2C[C@@H]1O`, the cytotoxicity at 10 µM worked out at 2.28%. As for `CC(C)CC(NC(=O)C1=CCCC1)C(=O)N1CCC(CO)CC1` (stereo unspecified), the cytotoxicity at 10 µM worked out at 8.23%. For `CCN(CC(=O)Nc1cc(Cl)ccc1C)C(=O)c1ccc(=O)[nH]n1`, the cytotoxicity at 10 µM was -0.898%. For the compound `CCC(=O)N1CCN(C(=O)Nc2cccc(N3CCOCC3)c2)CC1`, the cytotoxicity at 10 µM is -3.1%. Take `N#Cc1ccc(CNC(=O)NC2CCN(c3ncccn3)CC2)cc1`: the cytotoxicity at 10 µM was found to be 11.3%.

With `Cc1ccccc1-c1cc(NC(=O)NC2CCC(O)CC2)n(CCO)n1` (stereo unspecified), the cytotoxicity at 10 µM came out at 1.09%. With `CCOc1ncccc1NC(=O)c1ccc(C)s1`, the cytotoxicity at 10 µM is -3.89%.

`CN(C)C(=O)C1CCCN1CCCNC(=O)c1cccc2[nH]ncc12` (stereo unspecified): the cytotoxicity at 10 µM is -1.07%. As for `COc1ccc(CC(=O)N(C)C2CCN(C)C2=O)cc1F` (stereo unspecified), the cytotoxicity at 10 µM was determined as 0.0152%.

Take `Cc1ccc(C2CN(Cc3cnc(-c4ccccn4)s3)CCO2)o1` (stereo unspecified): the cytotoxicity at 10 µM was 2.91%.

Turning to `NC(=O)N1CCCN(Cc2cc(F)cc(Br)c2)CC1`, the cytotoxicity at 10 µM amounted to 9.91%. As for `CC(C)n1nc2c(cc1=O)CN(CCOc1cccc(C#N)c1)CC2`, the cytotoxicity at 10 µM was determined as 13.6%.

As to `CNS(=O)(=O)CCCN1CCCCCC1c1ccc(C)o1` (stereo unspecified), the cytotoxicity at 10 µM is -7.58%. Regarding `CN(C)c1cc(CNCc2ccc(N3CCOCC3)cc2)ccn1`, the cytotoxicity at 10 µM was 23.3%. As to `CC(C)c1nc(/C=C/c2cnn(-c3ccccc3)c2)ncc1C(=O)O`, the cytotoxicity at 10 µM was -11.3%. With `CN(C)c1ncccc1CNC(=O)NCC(c1cccs1)N(C)C` (stereo unspecified), the cytotoxicity at 10 µM was determined as 11.6%. As for `CC(C)(C)[S+]([O-])CCNC(=O)c1ccc(Cl)c2cccnc12` (stereo unspecified), the cytotoxicity at 10 µM was -44.5%. Take `Cc1cc(C2CCCN2C(=O)NCc2cccc(F)c2)on1` (stereo unspecified): the cytotoxicity at 10 µM was 24.8%.

With `Cc1cnn(C2CN(CC(O)c3ccc4c(c3)OCCO4)C2)c1` (stereo unspecified), the cytotoxicity at 10 µM was 21.9%. With `CCS(=O)(=O)N1CCc2c(COC)cncc2C1`, the cytotoxicity at 10 µM was -99%. As for `CC(=O)N1CCc2[nH]nc(C(=O)N3CC=CC3)c2C1`, the cytotoxicity at 10 µM was -108%. For `O=C([C@H]1CCCO1)N1CCc2ncc(CN3CCOCC3)n2CC1`, the cytotoxicity at 10 µM was -72.3%.

With `CN1CCN(Cc2cnc3n2CCN(C(=O)N2CCCC2)C3)CC1`, the cytotoxicity at 10 µM is -72.3%.

As for `O=C(CO)N1CCCC2(CCN(c3ccsc3)C2=O)C1` (stereo unspecified), the cytotoxicity at 10 µM is -66.8%.

Turning to `Cc1ncsc1CN1CC[C@H]2C(=O)N(c3ccccc3)CCO[C@H]2C1`, the cytotoxicity at 10 µM worked out at 1.26%. As to `O=c1c2ccc(Cl)cc2ncn1CCCN1CCCCC1CO` (stereo unspecified), the cytotoxicity at 10 µM is -2.4%. With `COC(C)(C)C(=O)N[C@H]1CN(c2ncccc2C(N)=O)C[C@@H]1C(C)C`, the cytotoxicity at 10 µM is 6.66%.

On to `CN1CC[C@H]2CN(C(=O)c3csc(Cc4ccccc4)n3)C[C@H]21`, for which the cytotoxicity at 10 µM was -2.45%.

Take `Cn1ncc2c(N3CCC(CCO)CC3)nc(C(C)(C)C)nc21`: the cytotoxicity at 10 µM was found to be 14.6%.

With `CC(C)Cc1ncc2c(n1)CN(c1nccc(N(C)C)n1)C2`, the cytotoxicity at 10 µM is -6.1%.

Take `CC(=O)Nc1ccc(CN2CCc3[nH]cnc3C2c2ccc(C)o2)cc1` (stereo unspecified): the cytotoxicity at 10 µM came out at 4.93%.

With `O=C(CCn1ccc(=O)[nH]c1=O)N1CCC(OCc2cccnc2)CC1`, the cytotoxicity at 10 µM is -15.7%.

As for `CCn1nc(CC(C)C)cc1C(=O)N1CCCOC(CN2CCCC2)C1` (stereo unspecified), the cytotoxicity at 10 µM was -7.66%.

Consider `CC(C)N(C)S(=O)(=O)c1ccc2c(c1)CCN(C(=O)c1cccnn1)C2`, for which the cytotoxicity at 10 µM was -1.22%. Turning to `CN1CCN([C@@H]2CCN(Cc3cccc(-n4cccn4)c3)C[C@H]2O)CC1`, the cytotoxicity at 10 µM was 8.42%. As for `Cc1ccccc1CS(=O)(=O)NCCCN1CCCC1`, the cytotoxicity at 10 µM is -7.49%. Regarding `COc1cc(C(N)=O)c(N(C)S(C)(=O)=O)cc1OC`, the cytotoxicity at 10 µM was -7.39%. With `CC1CN(Cc2cc(C#N)ccc2F)CCN1Cc1nccn1C` (stereo unspecified) the figure was -6.33%; with `Cc1noc(C)c1CN(C)C(=O)NC1CCOCC1`, -14.8%; with `CN1CCCC1CNC(=O)CCOc1ccc(Br)cc1` (stereo unspecified), -16.9%.

Turning to `O=C(c1ccc2c(c1)COC2)N1CCC(Nc2ccccc2)CC1`, the cytotoxicity at 10 µM is -7.54%.

Regarding `Clc1cc(CN2CCCC2Cn2cncn2)c2ncccc2c1` (stereo unspecified), the cytotoxicity at 10 µM is 1.28%. In the case of `CC(C)N(Cc1cccc(F)c1)Cc1nc2c(cnn2C)c(=O)[nH]1`, the cytotoxicity at 10 µM is -10.5%. With `O=C(c1ccc2c(c1)COC2)N1CCN(CC2CC2)CC1`, the cytotoxicity at 10 µM is -7.18%.

As for `N#Cc1ccc(OCCCN2CCc3cncnc3C2)cc1`, the cytotoxicity at 10 µM was -10%. The value for `Cc1csc(N2CCN(C(=O)CCc3ccccn3)CC2)n1` was -4.27%; that for `Cc1cc(C)n(CC2CCCN2C(=O)Cc2c(C)noc2C)n1` (stereo unspecified) was -4.05%; that for `Cc1cc(N2CCC(NC(=O)C3CC3)CC2)nc(-c2ccncc2)n1` was -3.71%.

For `Cc1nc(Nc2cnccn2)cc(C2CCN(CCO)C2)n1` (stereo unspecified), the cytotoxicity at 10 µM was determined as 0.636%. In the case of `CCN1CCOCC12CCN(C(=O)Cc1cccs1)CC2`, the cytotoxicity at 10 µM turned out to be 6.22%. In the case of `Cn1nc(C2CCN(C(=O)CN3CCCCC3)CC2)c2cccnc21`, the cytotoxicity at 10 µM was -30.1%. The value for `Cc1cc2c(=O)n3c(nc2s1)CCN(Cc1cnc(C)n1C)CC3` was -7.73%.

For the compound `COCCn1cc2c(n1)C(CNCc1ccsc1)OCC2` (stereo unspecified), the cytotoxicity at 10 µM came to 3.89%.

`CN1CCN([C@@H]2CN(C(=O)Cc3ccsc3)[C@@H]3CCCO[C@H]23)CC1`: the cytotoxicity at 10 µM was found to be 2.87%.

Regarding `OCCOCc1n[nH]c2c1CN(Cc1ccco1)C2`, the cytotoxicity at 10 µM was 6.71%. In the case of `CCc1ncc(CN[C@@H]2CCCN(C(C)=O)[C@H]2c2ccc(C)s2)cn1`, the cytotoxicity at 10 µM is -26.2%. As to `Cc1cccc(CN2C[C@@H]3CN(Cc4ccoc4)CCO[C@@H]3C2)n1`, the cytotoxicity at 10 µM is 6.53%. `O=C(C1CN(CC2CCOCC2)CC12CCOCC2)N1CCOCC1` (stereo unspecified): the cytotoxicity at 10 µM is 7.49%. For `O=C1CC2(CCN(Cc3cccnc3)C2)CN1c1ccc2c(c1)OCO2` (stereo unspecified), the cytotoxicity at 10 µM is -70.2%. The value for `O=S(=O)(C1CC1)N1CCC2(CC1)CN(Cc1nccs1)CCO2` was 8.1%; that for `O[C@@H]1CCN(CC2CCOC2)[C@H]1Cc1cccnc1` (stereo partly specified) was -8.56%; that for `Cn1cc(N2CC3(CCN(Cc4cccnc4)CC3)OCC2=O)cn1` was -79.3%.

For `CN(C)CCNCCC(Cc1ccccc1)C1CCOC(C)(C)C1` (stereo unspecified), the cytotoxicity at 10 µM is 1.51%.

Take `COc1ccc(CCNC(=O)C2CCC(Cn3cnnn3)CC2)cc1` (stereo unspecified): the cytotoxicity at 10 µM is 10.2%.
